The IC50 is the concentration that gives 50% inhibition.

Calls of active or inactive are those of the source. The rule behind the calls is not given here.

The record followed here is ChEMBL document CHEMBL1177719 (J Med Chem, 2010).

For data set [1], the target named is T1, Nitric oxide synthase, inducible (Mus musculus, UniProt P29477).
T1 sequence (P29477 whole entry): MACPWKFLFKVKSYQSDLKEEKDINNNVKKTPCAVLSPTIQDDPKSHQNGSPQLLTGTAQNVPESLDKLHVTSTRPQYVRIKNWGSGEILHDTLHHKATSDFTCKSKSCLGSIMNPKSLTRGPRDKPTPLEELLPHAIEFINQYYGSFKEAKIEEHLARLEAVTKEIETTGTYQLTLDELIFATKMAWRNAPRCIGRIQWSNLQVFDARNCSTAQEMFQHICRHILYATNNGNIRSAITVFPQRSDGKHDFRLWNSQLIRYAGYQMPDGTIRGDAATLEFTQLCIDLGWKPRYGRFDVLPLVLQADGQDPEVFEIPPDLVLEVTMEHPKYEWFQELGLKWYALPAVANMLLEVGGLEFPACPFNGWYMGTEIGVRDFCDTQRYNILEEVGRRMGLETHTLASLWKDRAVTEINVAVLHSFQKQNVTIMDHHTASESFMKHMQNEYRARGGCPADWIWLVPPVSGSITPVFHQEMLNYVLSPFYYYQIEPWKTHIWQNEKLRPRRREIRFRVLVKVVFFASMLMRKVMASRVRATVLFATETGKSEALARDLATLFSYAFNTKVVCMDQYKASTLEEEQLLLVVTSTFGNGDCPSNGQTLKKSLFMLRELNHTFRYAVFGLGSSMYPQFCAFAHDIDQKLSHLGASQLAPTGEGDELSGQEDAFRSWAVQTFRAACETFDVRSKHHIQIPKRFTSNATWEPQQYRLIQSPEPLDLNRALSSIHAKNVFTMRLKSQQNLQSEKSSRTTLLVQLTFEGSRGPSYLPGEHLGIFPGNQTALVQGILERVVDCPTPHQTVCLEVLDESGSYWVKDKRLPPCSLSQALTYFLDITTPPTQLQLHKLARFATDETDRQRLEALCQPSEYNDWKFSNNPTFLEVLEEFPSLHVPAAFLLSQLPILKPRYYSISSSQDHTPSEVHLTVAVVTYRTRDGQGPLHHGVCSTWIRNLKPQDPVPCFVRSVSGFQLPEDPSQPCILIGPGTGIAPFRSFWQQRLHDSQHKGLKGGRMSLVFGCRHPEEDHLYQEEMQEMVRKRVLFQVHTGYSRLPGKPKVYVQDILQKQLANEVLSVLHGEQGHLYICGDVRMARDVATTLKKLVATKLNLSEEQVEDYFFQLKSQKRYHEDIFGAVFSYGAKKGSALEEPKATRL

For data set [2], the system named is RAW264.7. As to the kind of experiment: Inhibition of LPS-induced iNOS expression in mouse RAW264.7 cells at 34 uM treated 15 mins before LPS challenge measured after 18 hrs by Western blotting. It counts as functional, cell-based. A digest of the protocol:
(§1)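 RAW 264.7 cells pretreated 15 min with compound (34 μM), then LPS 1 μg/mL for 18 h. Lysates (30 μg protein) run on 8% SDS-PAGE and transferred to PVDF. Blocked in 5% milk/TBST, probed for iNOS and COX-2 with HRP secondary, ECL detection, β-actin internal control. Band density relative to LPS-treated control; duplicate experiments.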
In general terms: In western blotting, separated proteins are transferred to a membrane and probed.

The subject of data set [3] is RAW264.7. The experiment in a line: Inhibition of LPS-induced COX2 expression in mouse RAW264.7 cells at 34 uM treated 15 mins before LPS challenge measured after 18 hrs by immunoblotting. It counts as functional, cell-based. The method, boiled down:
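RAW 264.7 cells pretreated with samples 15 min, then LPS 1 μg/mL for 18 h. Lysates (30 μg protein) run on 8% SDS-PAGE, transferred to PVDF, probed with primary and HRP secondary antibodies, ECL detection. β-actin internal control; band density quantified relative to the LPS-only control; duplicate experiment.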

For the next data set, the system named is KB. As to the kind of experiment: Cytotoxicity against human KB cells assessed as cell survival at 20 ug/ml after 72 hrs by sulforhodamine B method. In kind it is functional. The conditions noted are these: read-out: Activity. A digest of the protocol:
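Sulforhodamine B assay. KB or MCF7 cells plated with samples and held 72 h at 37 °C, 5% CO₂. Fixed 1 h in 10% trichloroacetic acid, stained with 0.4% SRB in 1% acetic acid, dye taken up in 10 mM Tris.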

A further data set has as its system HL-60. The experiment in a line: Cell cycle arrest in human HL60 cells assessed as accumulation at sub-G1 phase at 34 uM after 24 hrs by flow cytometry. In kind it is functional. A digest of the protocol: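 HL-60 cells (2 × 10⁵/well) exposed to samples for 24 h, then stained with NIM-DAPI nuclear isolation medium. Read by flow cytometry under UV excitation; percentage of cells in subG₁ taken from the DNA histogram.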

For data set [4], the target named is T2, Prostaglandin G/H synthase 1 (Ovis aries) (UniProt P05979).
T2 sequence (whole entry): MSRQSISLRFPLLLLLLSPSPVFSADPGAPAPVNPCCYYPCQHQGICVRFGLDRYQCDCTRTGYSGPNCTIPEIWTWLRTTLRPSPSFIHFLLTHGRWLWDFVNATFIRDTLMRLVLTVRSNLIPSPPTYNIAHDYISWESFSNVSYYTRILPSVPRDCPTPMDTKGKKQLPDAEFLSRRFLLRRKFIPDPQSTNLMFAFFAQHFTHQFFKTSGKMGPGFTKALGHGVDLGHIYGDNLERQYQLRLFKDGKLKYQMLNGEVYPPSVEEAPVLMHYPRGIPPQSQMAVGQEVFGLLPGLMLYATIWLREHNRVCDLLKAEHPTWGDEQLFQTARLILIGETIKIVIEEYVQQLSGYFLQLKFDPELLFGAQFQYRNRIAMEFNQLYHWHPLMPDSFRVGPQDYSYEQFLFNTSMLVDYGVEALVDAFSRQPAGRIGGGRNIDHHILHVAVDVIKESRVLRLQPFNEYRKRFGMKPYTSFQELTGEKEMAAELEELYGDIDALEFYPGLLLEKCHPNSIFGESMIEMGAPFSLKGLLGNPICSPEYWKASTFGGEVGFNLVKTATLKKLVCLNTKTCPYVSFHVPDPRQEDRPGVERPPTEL
The experiment in a line: Inhibition of sheep seminal vesicles COX1 assessed as PGE2 production at 34 uM after 10 mins by ELISA relative to control. A digest of the protocol: (§2)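 Sheep seminal vesicle COX-1; reaction started with arachidonic acid, 10 min at room temperature, stopped with 27.8 μM indomethacin. PGE₂ quantified by competitive ELISA (PGE₂-acetylcholinesterase tracer, Ellman's reagent, 412 nm) against a PGE₂ standard curve. Result as % of solvent control; IC₅₀ from dose-response curves.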

Data set [5] relates to HEK293. The experiment in a line: Cytotoxicity against human HEK293 cells at 34 uM. To be noted: hek293, 34 µM. In kind it is cell-based.
The target in data set [6] is T3, Prostaglandin G/H synthase 1 (Ovis aries, UniProt P05979).
T3 sequence (P05979 whole entry): T2 sequence (whole entry)
As to the kind of experiment: Inhibition of sheep seminal vesicles COX1 assessed as PGE2 production after 10 mins by ELISA. The method, boiled down:
as §2
(In general: In an ELISA, binding on a coated surface is turned into a signal by an enzyme label.)

Another data set deals with MCF7. As to the kind of experiment: Cellular uptake in human MCF7 cells assessed per millions cells at 50 uM after 24 hrs by LC/MS/MS analysis. In kind it is ADME, cell-based. To be noted: mcf7, 24 h.
Data set [7] concerns HEK293. As to the kind of experiment: Inhibition of TNF-alpha-induced NF-kappaB activity expressed in HEK293 cells at 34 uM after 48 hrs by luciferase reporter gene assay relative to control. In kind it is cell-based. A digest of the protocol: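 Stably transfected 293 cells carrying an NFκB response element–luciferase reporter, exposed to TNFα plus compound for 48 h, then assayed for luciferase. Activity expressed as % of TNFα-treated control. IC₅₀ from five serial dilutions, mean of two experiments.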
(In general: A reporter such as luciferase makes a cellular process visible.)

For data set [8], the system named is RAW264.7. As to the kind of experiment: Inhibition of LPS-induced COX2 expression in mouse RAW264.7 cells at 34 uM treated 15 mins before LPS challenge measured after 18 hrs by Western blotting relative to control. In kind it is functional. A digest of the protocol:
as §1

The nature of data set [9]: Antioxidant activity assessed as nitric oxide scavenging activity at 60 uM. It counts as functional. A digest of the protocol:
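Compounds diluted tenfold in PBS and incubated with sodium nitroprusside (final compound 60 μM, SNP 5 mM) for 3 h at room temperature. Nitrite measured by Griess reagent, absorbance 540 nm. % inhibition given as average of triplicates ± standard deviation.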

Data set [10] addresses T4, Nitric oxide synthase, inducible (Mus musculus) (UniProt P29477).
T4 sequence (whole entry): T1 sequence (P29477 whole entry)
As to the kind of experiment: Inhibition of iNOS-mediated nitric oxide production in LPS-stimulated mouse RAW 264.7 cells at 34 uM pretreated 30 mins before LPS challenge measured after 20 hrs by Griess reaction method relative to control. It counts as cell-based.

Data set [11] in a line: Antioxidant activity assessed as DPPH scavenging activity at 340 uM after 30 mins. In kind it is functional.
Data set [12] has as its target NAD(P)H dehydrogenase [quinone] 1 (Mus musculus) (UniProt Q64669). As to the kind of experiment: Induction of quinone reductase 1 in mouse Hepa 1c1c7 cells assessed as drug level required to double enzyme activity by MTT assay.
For a further data set, the target named is T5, Aromatase (Homo sapiens, UniProt P11511).
T5 sequence (P11511 whole entry): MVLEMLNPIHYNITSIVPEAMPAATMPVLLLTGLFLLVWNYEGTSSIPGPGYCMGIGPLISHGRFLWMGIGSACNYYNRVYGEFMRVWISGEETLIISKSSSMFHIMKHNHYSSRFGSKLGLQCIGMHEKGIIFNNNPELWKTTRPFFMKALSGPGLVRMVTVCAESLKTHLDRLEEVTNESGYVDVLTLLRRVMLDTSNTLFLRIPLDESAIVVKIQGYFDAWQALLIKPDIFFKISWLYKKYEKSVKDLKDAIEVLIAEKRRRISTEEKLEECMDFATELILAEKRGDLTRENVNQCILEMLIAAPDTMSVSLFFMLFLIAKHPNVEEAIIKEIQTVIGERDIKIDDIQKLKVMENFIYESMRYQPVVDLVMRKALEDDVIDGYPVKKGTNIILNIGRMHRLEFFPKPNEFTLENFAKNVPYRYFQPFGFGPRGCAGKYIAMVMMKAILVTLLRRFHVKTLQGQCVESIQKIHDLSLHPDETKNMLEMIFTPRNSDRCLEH
To be noted: read-out: INH.

The target in data set [13] is T4, Nitric oxide synthase, inducible (Mus musculus). As to the kind of experiment: Inhibition of iNOS-mediated nitric oxide production in mouse RAW 264.7 cells at 34 uM pretreated 30 mins measured after 20 hrs by Griess reaction method relative to control. It counts as cell-based. A digest of the protocol:
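RAW 264.7 macrophages seeded at 1 × 10⁵ cells/well for 24 h. Compounds in phenol red-free DMEM added 30 min before LPS (1 μg/mL), then 20 h further incubation. Nitrite in medium measured by Griess reagent at 540 nm against a sodium nitrite standard curve; inhibition at 34 μM.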

NAD(P)H dehydrogenase [quinone] 1 (Mus musculus), sequence (Q64669 whole entry): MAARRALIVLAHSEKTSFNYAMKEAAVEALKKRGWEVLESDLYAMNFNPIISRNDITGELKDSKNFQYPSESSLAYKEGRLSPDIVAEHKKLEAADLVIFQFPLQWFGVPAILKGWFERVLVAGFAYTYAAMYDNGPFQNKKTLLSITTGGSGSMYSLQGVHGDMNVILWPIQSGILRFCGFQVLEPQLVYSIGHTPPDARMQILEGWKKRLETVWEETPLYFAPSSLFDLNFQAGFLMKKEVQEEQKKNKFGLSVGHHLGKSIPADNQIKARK

For the compound `Oc1ccc(/C=C/c2cc(O)cc(O)c2)cc1` [RESVERATROL], the figures for the concentration for half-maximal inhibition (IC50) in [1] and in [6] were 15 µM and 6.65 µM, respectively. Besides, in the data set on RAW264.7 [2], the inhibition result is “Active”. Besides, in the data set on RAW264.7 [3], the inhibition entry was “inactive”. Moreover, in the data set on KB, the viability at 20 µg/mL was found to be 47.8%. For the same compound, the results for the Activity in the data set with HL-60 and with HEK293 [5] were 24.9% and “Non-toxic”, respectively. Besides, the inhibition worked out at 75.2% in data set [4] and 75.7% with HEK293 [7]. This compound also came in with a Drug uptake in the data set on MCF7 of 54.7 pmol.

As to `O=S(=O)([O-])Oc1ccc(/C=C/c2cc(O)cc(OS(=O)(=O)[O-])c2)cc1.[K+].[K+]`, the “fold change (FC)” value in the data set with RAW264.7 [8] stood at 0.6. Moreover, the Activity in data set [9] was 0%; in the data set on HEK293 [5], “Non-toxic”. Also, in the data set on RAW264.7 [3], the inhibition entry is “inactive”. The inhibition in [10] was 41.7%; in data set [11], 6.8%; in data set [4] it was 23.3%; in the data set with HEK293 [7], 53.4%. Also, the CD in [12] was more than 10.1 µM. Besides, the inhibition at 34 µM on Aromatase was 22.5%. Also, in data set [13], the outcome was inactive.
